Data from ChEMBL document CHEMBL5230162 (RSC Med Chem, 2023).
Values after ≈ are worked out from the molar mass of the structure shown. Active and inactive are the calls of the source. The calls are words filed in the database; no cut-off is given here.

Columns and labels:
[1] = molecular target: T1, 3-hydroxy-3-methylglutaryl-coenzyme A reductase (Homo sapiens) (UniProt P04035); assay: Inhibition of HMG-CoA reductase (unknown origin) in neutral aqueous media
T1 sequence (whole entry): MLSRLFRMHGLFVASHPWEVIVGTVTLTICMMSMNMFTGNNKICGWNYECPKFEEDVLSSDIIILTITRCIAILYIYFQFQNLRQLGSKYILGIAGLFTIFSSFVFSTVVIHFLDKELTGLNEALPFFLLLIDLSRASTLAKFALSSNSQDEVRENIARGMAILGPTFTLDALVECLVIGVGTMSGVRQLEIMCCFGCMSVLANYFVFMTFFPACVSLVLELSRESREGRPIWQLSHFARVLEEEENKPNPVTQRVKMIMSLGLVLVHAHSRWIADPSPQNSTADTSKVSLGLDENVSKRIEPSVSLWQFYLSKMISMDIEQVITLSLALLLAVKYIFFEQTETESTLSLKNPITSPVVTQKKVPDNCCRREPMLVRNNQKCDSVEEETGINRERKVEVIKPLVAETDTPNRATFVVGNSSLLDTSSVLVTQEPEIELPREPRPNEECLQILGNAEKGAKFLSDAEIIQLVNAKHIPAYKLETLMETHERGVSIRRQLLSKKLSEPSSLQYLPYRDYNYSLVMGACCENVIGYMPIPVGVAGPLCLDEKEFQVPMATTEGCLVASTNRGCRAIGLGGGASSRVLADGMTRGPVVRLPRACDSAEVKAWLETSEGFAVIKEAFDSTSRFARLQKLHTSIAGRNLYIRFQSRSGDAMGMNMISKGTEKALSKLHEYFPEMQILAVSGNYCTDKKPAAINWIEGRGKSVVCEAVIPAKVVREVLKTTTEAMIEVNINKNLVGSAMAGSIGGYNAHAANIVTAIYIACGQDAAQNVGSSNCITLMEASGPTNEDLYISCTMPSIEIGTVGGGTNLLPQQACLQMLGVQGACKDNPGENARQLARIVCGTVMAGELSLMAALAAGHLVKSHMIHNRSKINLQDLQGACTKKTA
In short: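 HMG-CoA reductase kit assay. Compounds were 0.1 mM working solutions made from 0.01 M DMSO stocks diluted in water; 2 μL of each added per well. NADPH consumption followed as absorbance at 340 nm every 20 s for up to 10 min. Activity calculated from the NADPH extinction coefficient. Run in triplicate.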

[2] = Solubility of the compound in water incubated for 15 mins under shaking conditions by UV spectrophotometry; format: physicochemical
[3] = Binding affinity to human ASGPR assessed as equilibrium dissociation constant by surface plasmon resonance spectroscopy
[4] = Stability of the compound in acetate buffer at pH 5 measured for 24 hrs by HPLC-MS analysis; format: physicochemical; settings: pH 5, 24 h
In short: (§1)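 Incubated at 37 °C. Aliquots taken at 0, 0.5, 1, 2, 4, 8 and 24 h and quenched in cold methanol, stored at −20 °C, centrifuged, and the supernatant analysed by HPLC-MS.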

[5] = Stability of the compound in acetate buffer at pH 5 measured after 24 hrs by HPLC-MS analysis; format: physicochemical; settings: pH 5, 24 h; in short: as §1
[6] = molecular target: T1, 3-hydroxy-3-methylglutaryl-coenzyme A reductase (Homo sapiens); assay: Inhibition of HMG-CoA reductase (unknown origin) in presence of cathepsin B
In short: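 Compound (40 μM final) incubated for 24 h at 37 °C with recombinant cathepsin B (30 nM final) in 0.1 M sodium acetate pH 3.6, 100 mM NaCl, 1 mM EDTA, 0.6% DMSO. 5 μL of the mixture then tested in the HMG-CoA reductase kit assay: absorbance at 340 nm every 20 s for up to 10 min, in triplicate. Controls: enzyme-only buffer and compound without protease.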

[7] = Stability of the compound in PBS buffer at pH 7.4 measured after 24 hrs by HPLC-MS analysis; format: physicochemical; settings: pH 7.4, 24 h; in short: as §1
[8] = Solubility of the compound in water incubated for 15 mins under shaking conditions by UV spectrophotometry relative to atorvastatin; format: physicochemical; settings: buffer, 0.25 h
In short: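 Excess compound shaken strongly in 1 ml water for 15 min, then filtered or centrifuged. 50 μL of the saturated solution diluted into 1 mL methanol. Absorbance read at 290 nm and concentration taken from standard curves.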

SMILES	inhibition (active/not active) [1]	solubility at 0.25 h [2] [µM]	Kd [3] [nM]	Stability [4]	Stability [5]	inhibition [6]	Stability [7]	fold change (FC) [8]
CC(=O)N[C@@H]1[C@@H](O)[C@@H](O)[C@@H](CO)O[C@H]1n1cc(COC(=O)C[C@H](O)C[C@H](O)CCn2c(-c3ccc(F)cc3)c(-c3ccccc3)c(C(=O)Nc3ccccc3)c2C(C)C)nn1	Active	200 (≈ 169 µg/mL)	48	Stable	–	–	–	–
CC(=O)N[C@@H]1[C@@H](O)[C@@H](O)[C@@H](CO)O[C@@H]1O	–	–	4500	–	–	–	–	–
CC(=O)N[C@@H]1[C@@H](O)[C@@H](O)[C@@H](CO)O[C@H]1n1cc(COC(=O)C[C@H]2C[C@@H](CCn3c(-c4ccc(F)cc4)c(-c4ccccc4)c(C(=O)Nc4ccccc4)c3C(C)C)OC(C)(C)O2)nn1	–	30 (≈ 26.5 µg/mL)	0.15	–	–	–	–	–
CC(=O)N[C@H]1[C@H](OCCn2cc(COC(=O)C[C@H]3C[C@@H](CCn4c(-c5ccc(F)cc5)c(-c5ccccc5)c(C(=O)Nc5ccccc5)c4C(C)C)OC(C)(C)O3)nn2)O[C@H](CO)[C@H](O)[C@@H]1O	Active	50 (≈ 46.4 µg/mL)	0.33	–	–	–	–	–
CC[C@H](C)C(=O)O[C@H]1C[C@H](O)C=C2C=C[C@H](C)[C@H](CC[C@@H](O)C[C@@H](O)CC(=O)O)[C@H]21	–	–	–	–	–	Active	–	–
CC(=O)N[C@H]1[C@H](OCCNC(=O)C[C@H](O)C[C@H](O)CCn2c(-c3ccc(F)cc3)c(-c3ccccc3)c(C(=O)Nc3ccccc3)c2C(C)C)O[C@H](CO)[C@H](O)[C@@H]1O	–	430 (≈ 346 µg/mL)	69	–	–	–	–	4

The remaining lines, values ahead:

inhibition (active/not active) [1]	solubility at 0.25 h [2] [µM]	Kd [3] [nM]	Stability [4]	Stability [5]	inhibition [6]	Stability [7]	fold change (FC) [8]	SMILES
inactive	450 (≈ 379 µg/mL)	113	–	Stable	Active	Stable	4	CC(=O)N[C@@H]1[C@@H](O)[C@@H](O)[C@@H](CO)O[C@H]1n1cc(CNC(=O)C[C@H](O)C[C@H](O)CCn2c(-c3ccc(F)cc3)c(-c3ccccc3)c(C(=O)Nc3ccccc3)c2C(C)C)nn1
–	320 (≈ 284 µg/mL)	79	Stable	–	–	–	–	CC(=O)N[C@H]1[C@H](OCCn2cc(COC(=O)C[C@H](O)C[C@H](O)CCn3c(-c4ccc(F)cc4)c(-c4ccccc4)c(C(=O)Nc4ccccc4)c3C(C)C)nn2)O[C@H](CO)[C@H](O)[C@@H]1O
inactive	540 (≈ 478 µg/mL)	161	–	Stable	Active	Stable	5	CC(=O)N[C@H]1[C@H](OCCn2cc(CNC(=O)C[C@H](O)C[C@H](O)CCn3c(-c4ccc(F)cc4)c(-c4ccccc4)c(C(=O)Nc4ccccc4)c3C(C)C)nn2)O[C@H](CO)[C@H](O)[C@@H]1O
